Converted amounts (≈) assume the structure as drawn.
How the values were obtained:
Staphylococcus aureus [1] = assay: Minimum inhibitory concentration against methicillin-susceptible Staphylococcus aureus UC9213; Range is 2-4 ug/mL; assay type: functional
Procedure, shortened: (§1)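 MIC determined by standard broth microdilution following the NCCLS M7-A4 approved standard for dilution susceptibility testing of aerobically growing bacteria.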

Staphylococcus aureus [2] = assay: Minimum inhibitory concentration against methicillin, ciprofloxacin, rifampin, imipenem-resistant Staphylococcus aureus UC12673; assay type: functional; procedure, shortened: as §1
[3] = system: Staphylococcus epidermidis; assay: Minimum inhibitory concentration against methicillin-resistant Staphylococcus epidermidis UC12084; Range is 0.5-1 ug/mL
Streptococcus pneumoniae [4] = assay: Minimum inhibitory concentration against penicillin-susceptible Streptococcus pneumoniae UC9912; assay type: functional
Procedure, shortened: (§2)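 Broth microdilution MIC following the NCCLS M7-A4 approved standard for dilution susceptibility testing of aerobically growing bacteria. The method is taken as accurate to within one dilution.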

Haemophilus influenzae [5] = assay: Minimum inhibitory concentration against ampicillin-reisitant Haemophilus influenzae UC30063; Range is 8-16 ug/mL; assay type: functional; procedure, shortened: as §1
Escherichia coli = assay: Minimum inhibitory concentration against Escherichia coli UC6674; assay type: functional; procedure, shortened: as §2
Enterococcus faecalis [6] = assay: Minimum inhibitory concentration against Enterococcus faecalis UC9217; assay type: functional; procedure, shortened: as §2
Staphylococcus aureus [7] = assay: Minimum inhibitory concentration against methicillin-susceptible Staphylococcus aureus UC9213; assay type: functional; procedure, shortened: as §1
[8] = system: Staphylococcus epidermidis; assay: Minimum inhibitory concentration against methicillin-resistant Staphylococcus epidermidis UC12084
Haemophilus influenzae [9] = assay: Minimum inhibitory concentration against ampicillin-reisitant Haemophilus influenzae UC30063; assay type: functional; procedure, shortened: as §2
Streptococcus pneumoniae [10] = assay: Minimum inhibitory concentration against penicillin-susceptible Streptococcus pneumoniae UC9912; Range is 0.5-1 ug/mL; assay type: functional; procedure, shortened: as §2
Staphylococcus aureus [11] = assay: Minimum inhibitory concentration against methicillin, ciprofloxacin, rifampin, imipenem-resistant Staphylococcus aureus UC12673; Range is 2-4 ug/mL; assay type: functional; procedure, shortened: as §1
[12] = system: Staphylococcus epidermidis; assay: Minimum inhibitory concentration against methicillin-resistant Staphylococcus epidermidis UC12084; Range is from 1-2 ug/mL
Enterococcus faecalis [13] = assay: Minimum inhibitory concentration against Enterococcus faecalis UC9217; Range is from 2-4 ug/mL; assay type: functional; procedure, shortened: as §2
Staphylococcus aureus [14] = assay: Minimum inhibitory concentration against methicillin, ciprofloxacin, rifampin, imipenem-resistant Staphylococcus aureus UC12673; Range is 1-2 ug/mL; assay type: functional; procedure, shortened: as §1
Enterococcus faecalis [15] = assay: Minimum inhibitory concentration against Enterococcus faecalis UC9217; Range is 1-2 ug/mL; assay type: functional; procedure, shortened: as §2
[16] = system: Staphylococcus epidermidis; assay: Minimum inhibitory concentration against methicillin-resistant Staphylococcus epidermidis UC12084; Range is 1-2 ug/mL
Streptococcus pneumoniae [17] = assay: Minimum inhibitory concentration against penicillin-susceptible Streptococcus pneumoniae UC9912; Range is 1-2 ug/mL; assay type: functional; procedure, shortened: as §2
[18] = Streptococcus pneumoniae, read-out: MIC
[19] = Haemophilus influenzae, read-out: MIC

| SMILES | MIC (Staphylococcus aureus [2]) [mg/L] | MIC (Streptococcus pneumoniae [4]; [18]) [mg/L] | MIC (Escherichia coli) [mg/L] | MIC (Enterococcus faecalis [6]) [mg/L] | MIC (Staphylococcus aureus [7]) [mg/L] | MIC [8] [mg/L] | MIC (Haemophilus influenzae [9]; [19]) [mg/L] | also measured |
| --- | --- | --- | --- | --- | --- | --- | --- | --- |
| CC(=O)NC[C@H]1CN(c2ccc(N3C[C@@H]4[C@@H](N)[C@@H]4C3)c(F)c2)C(=O)O1 | 4 (≈ 11.5 µM) | 1 (≈ 2.87 µM) | 32 (≈ 91.9 µM) | 4 (≈ 11.5 µM) |  |  |  | MIC (Staphylococcus aureus [1]): 4 mg/L (≈ 11.5 µM); MIC [3]: 1 mg/L (≈ 2.87 µM); MIC (Haemophilus influenzae [5]): 16 mg/L (≈ 45.9 µM) |
| CC(=O)NC[C@H]1CN(c2cc(F)c(N3C[C@@H]4[C@H](C3)[C@H]4C(=O)Nc3nccs3)c(F)c2)C(=O)O1 | 1 (≈ 2.09 µM) | 0.13 (≈ 0.272 µM) |  | 0.5 (≈ 1.05 µM) | 2 (≈ 4.19 µM) | 0.25 (≈ 0.524 µM) | > 64 |  |
| CC(=O)NC[C@H]1CN(c2ccc(N3C[C@H]4C[C@H]4C3)c(F)c2)C(=O)O1 | 2 (≈ 6 µM) | 1 (≈ 3 µM) | > 64 | 2 (≈ 6 µM) | 2 (≈ 6 µM) | 1 (≈ 3 µM) | 32 (≈ 96 µM) |  |
| CC(=O)NC[C@H]1CN(c2cc(F)c(N3C[C@@H]4[C@H](C3)[C@H]4NC(=O)Nc3ccccc3)c(F)c2)C(=O)O1 | 4 (≈ 8.24 µM) | 1 (≈ 2.06 µM) | > 64 | 2 (≈ 4.12 µM) | 8 (≈ 16.5 µM) | 2 (≈ 4.12 µM) | > 64 |  |
| CC(=O)NC[C@H]1CN(c2cc(F)c(N3C[C@@H]4[C@H](C3)[C@H]4NC=O)c(F)c2)C(=O)O1 |  |  | > 64 | 2 (≈ 5.07 µM) |  | 1 (≈ 2.54 µM) | 32 (≈ 81.1 µM) | MIC (Staphylococcus aureus [1]): 4 mg/L (≈ 10.1 µM); MIC (Streptococcus pneumoniae [10]): 1 mg/L (≈ 2.54 µM); MIC (Staphylococcus aureus [11]): 4 mg/L (≈ 10.1 µM) |
| CC(=O)NC[C@H]1CN(c2cc(F)c(N3C[C@H]4C[C@H]4C3)c(F)c2)C(=O)O1 | 2 (≈ 5.69 µM) | 0.5 (≈ 1.42 µM) | > 64 | 2 (≈ 5.69 µM) | 2 (≈ 5.69 µM) | 1 (≈ 2.85 µM) | 64 (≈ 182 µM) |  |
| CC(=O)NC[C@H]1CN(c2cc(F)c(N3C[C@@H]4[C@@H](N)[C@@H]4C3)c(F)c2)C(=O)O1 (stereo in doubt) | 4 (≈ 10.9 µM) |  | > 64 | 4 (≈ 10.9 µM) | 8 (≈ 21.8 µM) | 1 (≈ 2.73 µM) |  | MIC (Haemophilus influenzae [9]): 32 mg/L (≈ 87.3 µM); MIC (Streptococcus pneumoniae [4]): 1 mg/L (≈ 2.73 µM) |
| CC(=O)NC[C@H]1CN(c2cc(F)c(N3C[C@@H]4[C@H](C3)[C@H]4C(=O)N(C)C)c(F)c2)C(=O)O1 | 4 (≈ 9.47 µM) | 2 (≈ 4.73 µM) | > 64 | 4 (≈ 9.47 µM) | 4 (≈ 9.47 µM) | 2 (≈ 4.73 µM) | 64 (≈ 152 µM) |  |
| CC(=O)NC[C@H]1CN(c2cc(F)c(N3C[C@@H]4[C@H](C3)[C@H]4NC(C)=O)c(F)c2)C(=O)O1 | 4 (≈ 9.79 µM) | 1 (≈ 2.45 µM) | > 64 |  | 4 (≈ 9.79 µM) |  | 64 (≈ 157 µM) | MIC [12]: 2 mg/L (≈ 4.9 µM); MIC (Enterococcus faecalis [13]): 4 mg/L (≈ 9.79 µM) |
| O=C(NC[C@H]1CN(c2cc(F)c(N3C[C@@H]4[C@H](C3)[C@H]4C(=O)O)c(F)c2)C(=O)O1)C(F)F | 0.5 (≈ 1.16 µM) | 1 (≈ 2.32 µM) |  | 0.5 (≈ 1.16 µM) | 1 (≈ 2.32 µM) | 0.5 (≈ 1.16 µM) | 4 (≈ 9.27 µM) |  |
| CC(=O)NC[C@H]1CN(c2cc(F)c(N3C[C@@H]4[C@H](C3)[C@H]4C(=O)NO)c(F)c2)C(=O)O1 | 4 (≈ 9.75 µM) | 1 (≈ 2.44 µM) | > 64 | 2 (≈ 4.87 µM) | 4 (≈ 9.75 µM) | 2 (≈ 4.87 µM) | 32 (≈ 78 µM) |  |
| CC(=O)NC[C@H]1CN(c2cc(F)c(N3C[C@@H]4[C@H](C3)[C@H]4C(N)=O)c(F)c2)C(=O)O1 | 4 (≈ 10.1 µM) | 1 (≈ 2.54 µM) | > 64 | 2 (≈ 5.07 µM) | 4 (≈ 10.1 µM) | 2 (≈ 5.07 µM) | 32 (≈ 81.1 µM) |  |
| CC(=O)NC[C@H]1CN(c2cc(F)c(N3C[C@@H]4[C@@H](O)[C@@H]4C3)c(F)c2)C(=O)O1 |  | 1 (≈ 2.72 µM) | > 64 |  |  | 1 (≈ 2.72 µM) | 16 (≈ 43.6 µM) | MIC (Staphylococcus aureus [14]): 2 mg/L (≈ 5.44 µM); MIC (Staphylococcus aureus [1]): 4 mg/L (≈ 10.9 µM); MIC (Enterococcus faecalis [15]): 2 mg/L (≈ 5.44 µM) |
| CCC(=O)NC[C@H]1CN(c2cc(F)c(N3C[C@@H]4[C@H](C3)[C@H]4C(=O)O)c(F)c2)C(=O)O1 | 1 (≈ 2.44 µM) |  |  | 1 (≈ 2.44 µM) | 2 (≈ 4.89 µM) |  | 8 (≈ 19.5 µM) | MIC [16]: 2 mg/L (≈ 4.89 µM); MIC (Streptococcus pneumoniae [17]): 2 mg/L (≈ 4.89 µM) |
| CC(=O)NC[C@H]1CN(c2cc(F)c(N3C[C@@H]4[C@H](C3)[C@H]4C(=O)NOCc3ccccc3)c(F)c2)C(=O)O1 | 2 (≈ 4 µM) | 1 (≈ 2 µM) | > 64 | 2 (≈ 4 µM) | 4 (≈ 7.99 µM) | 1 (≈ 2 µM) | > 64 |  |

From ChEMBL document CHEMBL1140345, “Conformational constraint in oxazolidinone antibacterials. Synthesis and structure-activity studies of (azabicyclo[3.1.0]hexylphenyl)oxazolidinones” (2005)
